Laboratory results from ChEMBL document CHEMBL5653631, “A Potent and Selective ULK1 Inhibitor Suppresses Autophagy and Sensitizes Cancer Cells to Nutrient Stress” (iScience, 2018).
Blank lines part the entries; values can stand above or below the compound they belong to.

Experiments:
[1] = target: Dual specificity mitogen-activated protein kinase kinase 1 (Homo sapiens) (UniProt Q02750); assay: Inhibition of human recombinant MAP2K1 at 500 nM in presence of ATP by radiometric assay relative to control
[2] = target: Ribosomal protein S6 kinase alpha-1 (Homo sapiens) (UniProt Q15418); assay: Inhibition of human recombinant RSK1 at 500 nM in presence of ATP by radiometric assay relative to control
[3] = target: T1, Dual specificity tyrosine-phosphorylation-regulated kinase 2 (Homo sapiens) (UniProt Q92630); assay: Inhibition of human recombinant DYRK2 at 500 nM related to control ULK1
T1 sequence (whole entry): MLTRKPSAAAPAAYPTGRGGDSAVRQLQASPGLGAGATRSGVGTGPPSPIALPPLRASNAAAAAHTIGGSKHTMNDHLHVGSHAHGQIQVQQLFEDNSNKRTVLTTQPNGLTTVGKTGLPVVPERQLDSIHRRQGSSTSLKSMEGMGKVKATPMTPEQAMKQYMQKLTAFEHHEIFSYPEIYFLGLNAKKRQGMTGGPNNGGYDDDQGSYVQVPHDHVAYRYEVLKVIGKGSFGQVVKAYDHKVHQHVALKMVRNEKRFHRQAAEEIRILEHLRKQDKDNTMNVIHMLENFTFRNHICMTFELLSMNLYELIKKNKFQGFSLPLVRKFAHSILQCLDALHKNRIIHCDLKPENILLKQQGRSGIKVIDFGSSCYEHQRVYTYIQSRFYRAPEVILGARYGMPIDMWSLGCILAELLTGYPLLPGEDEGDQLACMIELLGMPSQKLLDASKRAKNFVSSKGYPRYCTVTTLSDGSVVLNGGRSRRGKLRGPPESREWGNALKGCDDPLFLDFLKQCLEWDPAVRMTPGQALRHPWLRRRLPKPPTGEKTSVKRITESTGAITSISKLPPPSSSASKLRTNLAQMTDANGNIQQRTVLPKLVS

[4] = target: Ribosomal protein S6 kinase alpha-4 (Homo sapiens) (UniProt O75676); assay: Inhibition of human recombinant MSK2 at 500 nM related to control ULK1
[5] = target: Protein kinase C gamma type (Homo sapiens) (UniProt P05129); assay: Inhibition of human recombinant PKCg at 500 nM related to control ULK1
[6] = target: Protein-tyrosine kinase 2-beta (Homo sapiens) (UniProt Q14289); assay: Inhibition of human recombinant PYK2 at 500 nM related to control ULK1
[7] = target: TGF-beta receptor type-2 (Homo sapiens) (UniProt P37173); assay: Inhibition of human recombinant TGFbR2 at 500 nM related to control ULK1
[8] = target: T2, Serine/threonine-protein kinase BRSK1 (Homo sapiens) (UniProt Q8TDC3); assay: Inhibition of human recombinant BRSK1 at 15 nM in presence of ATP by radiometric assay relative to control
T2 sequence (whole entry): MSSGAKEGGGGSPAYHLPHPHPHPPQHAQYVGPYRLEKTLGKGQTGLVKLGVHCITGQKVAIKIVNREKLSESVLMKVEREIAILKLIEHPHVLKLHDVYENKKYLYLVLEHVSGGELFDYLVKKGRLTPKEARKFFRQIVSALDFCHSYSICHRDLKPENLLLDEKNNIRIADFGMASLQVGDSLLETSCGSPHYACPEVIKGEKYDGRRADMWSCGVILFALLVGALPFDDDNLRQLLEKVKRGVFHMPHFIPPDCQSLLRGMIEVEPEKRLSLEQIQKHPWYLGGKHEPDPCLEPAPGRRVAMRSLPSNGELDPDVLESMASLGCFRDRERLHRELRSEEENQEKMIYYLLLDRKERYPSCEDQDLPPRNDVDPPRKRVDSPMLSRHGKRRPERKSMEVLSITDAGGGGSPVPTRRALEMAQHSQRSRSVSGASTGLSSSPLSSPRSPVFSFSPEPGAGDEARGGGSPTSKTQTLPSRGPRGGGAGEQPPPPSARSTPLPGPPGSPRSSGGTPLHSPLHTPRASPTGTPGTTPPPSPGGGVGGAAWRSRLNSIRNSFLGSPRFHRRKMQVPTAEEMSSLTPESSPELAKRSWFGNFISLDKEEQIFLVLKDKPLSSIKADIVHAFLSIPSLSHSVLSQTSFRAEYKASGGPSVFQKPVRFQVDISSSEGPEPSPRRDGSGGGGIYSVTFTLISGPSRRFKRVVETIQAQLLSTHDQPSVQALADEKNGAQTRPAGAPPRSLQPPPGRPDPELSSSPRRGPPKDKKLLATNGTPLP
In short: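 Part of a radiometric in vitro activity panel of 327 recombinant human kinases. Each kinase was tested in duplicate at one inhibitor concentration. Activity remaining was expressed as a percentage of the vehicle control, and percent inhibition was taken as 100 minus that value.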

[9] = target: Casein kinase II subunit alpha' (Homo sapiens) (UniProt P19784); assay: Inhibition of human recombinant CK2a2 at 15 nM in presence of ATP by radiometric assay relative to control
[10] = target: T3, Serine/threonine-protein kinase Sgk1 (Homo sapiens) (UniProt O00141); assay: Inhibition of human recombinant SGK1 at 15 nM in presence of ATP by radiometric assay relative to control
T3 sequence (whole entry): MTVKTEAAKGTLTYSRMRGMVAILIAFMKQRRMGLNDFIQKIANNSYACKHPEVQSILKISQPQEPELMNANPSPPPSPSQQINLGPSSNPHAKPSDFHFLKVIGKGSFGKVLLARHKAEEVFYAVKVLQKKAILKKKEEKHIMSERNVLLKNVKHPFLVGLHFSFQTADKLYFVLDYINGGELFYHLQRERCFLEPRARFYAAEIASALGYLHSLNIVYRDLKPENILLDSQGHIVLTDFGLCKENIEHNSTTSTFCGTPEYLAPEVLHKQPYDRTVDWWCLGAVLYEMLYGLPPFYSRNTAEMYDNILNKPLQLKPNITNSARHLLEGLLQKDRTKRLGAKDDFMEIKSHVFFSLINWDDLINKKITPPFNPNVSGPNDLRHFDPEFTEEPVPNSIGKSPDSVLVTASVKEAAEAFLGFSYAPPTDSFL

[11] = target: Tyrosine-protein kinase receptor UFO (Homo sapiens) (UniProt P30530); assay: Inhibition of human recombinant AXL at 40 nM in presence of ATP by radiometric assay relative to control
In short: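 Panel of 327 recombinant human kinases, each assayed in vitro by radiometric activity assay in duplicate at a single inhibitor concentration per compound, chosen with reference to its ULK1 inhibition. Activity remaining was expressed as percent of vehicle control, and percent inhibition was calculated as 100 minus percent activity remaining.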

[12] = target: Casein kinase II subunit alpha (Homo sapiens) (UniProt P68400); assay: Inhibition of human recombinant CK2a1 at 40 nM in presence of ATP by radiometric assay relative to control
[13] = target: Wee1-like protein kinase 2 (Homo sapiens) (UniProt P0C1S8); assay: Inhibition of human recombinant Wee1B at 40 nM in presence of ATP by radiometric assay relative to control
[14] = target: Vascular endothelial growth factor receptor 3 (Homo sapiens) (UniProt P35916); assay: Inhibition of human recombinant FLT4 at 40 nM related to control ULK1
Sequence of Vascular endothelial growth factor receptor 3 (Homo sapiens) (P35916 whole entry): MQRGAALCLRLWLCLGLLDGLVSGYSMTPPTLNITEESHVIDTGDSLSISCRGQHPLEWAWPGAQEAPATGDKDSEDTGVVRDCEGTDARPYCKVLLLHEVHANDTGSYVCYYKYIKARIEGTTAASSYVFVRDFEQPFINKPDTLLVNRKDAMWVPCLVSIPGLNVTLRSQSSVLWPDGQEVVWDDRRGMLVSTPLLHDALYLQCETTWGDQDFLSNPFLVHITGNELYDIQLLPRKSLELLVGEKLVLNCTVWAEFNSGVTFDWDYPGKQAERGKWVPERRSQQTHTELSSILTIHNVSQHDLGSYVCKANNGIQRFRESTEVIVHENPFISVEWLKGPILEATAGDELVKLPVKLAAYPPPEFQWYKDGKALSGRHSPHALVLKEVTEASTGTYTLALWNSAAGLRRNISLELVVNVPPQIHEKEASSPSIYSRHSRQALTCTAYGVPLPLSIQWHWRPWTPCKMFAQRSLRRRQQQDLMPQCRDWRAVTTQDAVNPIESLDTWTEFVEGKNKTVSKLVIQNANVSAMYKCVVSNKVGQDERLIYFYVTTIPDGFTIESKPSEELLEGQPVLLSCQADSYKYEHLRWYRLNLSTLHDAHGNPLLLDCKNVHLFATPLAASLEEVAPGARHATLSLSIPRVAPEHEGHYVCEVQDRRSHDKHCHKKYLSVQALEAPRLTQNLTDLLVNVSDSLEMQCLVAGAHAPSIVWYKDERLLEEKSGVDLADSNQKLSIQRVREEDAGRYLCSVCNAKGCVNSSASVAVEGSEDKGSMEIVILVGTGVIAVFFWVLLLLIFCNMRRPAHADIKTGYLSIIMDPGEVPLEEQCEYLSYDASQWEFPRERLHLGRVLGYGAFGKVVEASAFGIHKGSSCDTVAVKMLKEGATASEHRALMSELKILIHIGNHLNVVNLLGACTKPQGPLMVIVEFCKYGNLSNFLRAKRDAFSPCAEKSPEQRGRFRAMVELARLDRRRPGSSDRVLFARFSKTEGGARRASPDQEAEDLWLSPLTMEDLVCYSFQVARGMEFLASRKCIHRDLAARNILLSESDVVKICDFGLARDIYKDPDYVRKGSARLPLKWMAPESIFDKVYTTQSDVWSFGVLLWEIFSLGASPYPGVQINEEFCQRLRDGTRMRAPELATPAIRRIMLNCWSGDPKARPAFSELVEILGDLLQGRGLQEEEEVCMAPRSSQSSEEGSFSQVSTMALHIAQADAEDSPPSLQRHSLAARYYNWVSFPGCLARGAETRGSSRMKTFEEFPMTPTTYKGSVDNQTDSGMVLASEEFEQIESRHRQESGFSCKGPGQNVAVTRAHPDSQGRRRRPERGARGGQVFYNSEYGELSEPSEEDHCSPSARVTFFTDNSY

Sequence of Dual specificity mitogen-activated protein kinase kinase 1 (Homo sapiens) (Q02750 whole entry): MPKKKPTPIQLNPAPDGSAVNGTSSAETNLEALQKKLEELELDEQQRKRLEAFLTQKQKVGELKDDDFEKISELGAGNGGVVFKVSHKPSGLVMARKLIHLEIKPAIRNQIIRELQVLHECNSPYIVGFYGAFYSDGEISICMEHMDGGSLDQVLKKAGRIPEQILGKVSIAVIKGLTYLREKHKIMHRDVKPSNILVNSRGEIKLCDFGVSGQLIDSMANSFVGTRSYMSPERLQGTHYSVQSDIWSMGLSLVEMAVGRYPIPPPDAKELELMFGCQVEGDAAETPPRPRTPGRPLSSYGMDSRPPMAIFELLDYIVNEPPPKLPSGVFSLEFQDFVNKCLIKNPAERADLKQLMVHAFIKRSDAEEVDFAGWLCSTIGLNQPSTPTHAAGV
Sequence of Casein kinase II subunit alpha' (Homo sapiens) (P19784 whole entry, looked up): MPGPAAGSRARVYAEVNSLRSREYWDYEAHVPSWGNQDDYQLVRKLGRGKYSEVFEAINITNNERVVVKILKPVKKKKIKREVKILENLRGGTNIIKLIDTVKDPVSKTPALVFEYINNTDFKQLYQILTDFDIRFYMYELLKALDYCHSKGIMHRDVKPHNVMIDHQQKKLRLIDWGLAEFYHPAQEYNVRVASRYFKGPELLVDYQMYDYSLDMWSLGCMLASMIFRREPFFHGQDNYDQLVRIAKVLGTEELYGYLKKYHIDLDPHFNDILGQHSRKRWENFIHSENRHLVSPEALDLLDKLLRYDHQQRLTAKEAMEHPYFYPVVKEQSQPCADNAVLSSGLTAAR
Sequence of Tyrosine-protein kinase receptor UFO (Homo sapiens) (P30530 whole entry): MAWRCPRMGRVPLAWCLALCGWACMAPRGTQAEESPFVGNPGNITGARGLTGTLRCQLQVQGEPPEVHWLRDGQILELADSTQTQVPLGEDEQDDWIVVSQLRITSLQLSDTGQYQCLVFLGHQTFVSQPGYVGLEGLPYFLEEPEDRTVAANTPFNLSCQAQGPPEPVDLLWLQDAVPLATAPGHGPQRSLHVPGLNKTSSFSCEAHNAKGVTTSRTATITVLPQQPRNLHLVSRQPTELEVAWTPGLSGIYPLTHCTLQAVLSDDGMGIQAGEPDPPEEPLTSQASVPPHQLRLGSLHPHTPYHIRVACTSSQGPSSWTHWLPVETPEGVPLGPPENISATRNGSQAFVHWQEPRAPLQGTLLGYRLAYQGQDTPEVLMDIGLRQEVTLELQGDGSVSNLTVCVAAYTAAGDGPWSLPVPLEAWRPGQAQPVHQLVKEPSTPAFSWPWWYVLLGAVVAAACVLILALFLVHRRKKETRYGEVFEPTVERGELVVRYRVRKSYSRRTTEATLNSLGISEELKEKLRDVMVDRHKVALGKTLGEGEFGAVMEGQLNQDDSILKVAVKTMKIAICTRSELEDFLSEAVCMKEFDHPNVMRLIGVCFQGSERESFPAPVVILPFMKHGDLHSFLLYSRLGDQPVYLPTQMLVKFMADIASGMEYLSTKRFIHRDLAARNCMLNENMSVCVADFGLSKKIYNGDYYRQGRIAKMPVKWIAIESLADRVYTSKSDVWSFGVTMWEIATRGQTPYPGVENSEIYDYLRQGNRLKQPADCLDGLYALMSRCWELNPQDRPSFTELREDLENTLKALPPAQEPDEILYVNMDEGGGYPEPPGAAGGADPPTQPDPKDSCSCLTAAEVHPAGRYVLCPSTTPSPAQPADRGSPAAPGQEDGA
Sequence of Wee1-like protein kinase 2 (Homo sapiens) (P0C1S8 whole entry, looked up): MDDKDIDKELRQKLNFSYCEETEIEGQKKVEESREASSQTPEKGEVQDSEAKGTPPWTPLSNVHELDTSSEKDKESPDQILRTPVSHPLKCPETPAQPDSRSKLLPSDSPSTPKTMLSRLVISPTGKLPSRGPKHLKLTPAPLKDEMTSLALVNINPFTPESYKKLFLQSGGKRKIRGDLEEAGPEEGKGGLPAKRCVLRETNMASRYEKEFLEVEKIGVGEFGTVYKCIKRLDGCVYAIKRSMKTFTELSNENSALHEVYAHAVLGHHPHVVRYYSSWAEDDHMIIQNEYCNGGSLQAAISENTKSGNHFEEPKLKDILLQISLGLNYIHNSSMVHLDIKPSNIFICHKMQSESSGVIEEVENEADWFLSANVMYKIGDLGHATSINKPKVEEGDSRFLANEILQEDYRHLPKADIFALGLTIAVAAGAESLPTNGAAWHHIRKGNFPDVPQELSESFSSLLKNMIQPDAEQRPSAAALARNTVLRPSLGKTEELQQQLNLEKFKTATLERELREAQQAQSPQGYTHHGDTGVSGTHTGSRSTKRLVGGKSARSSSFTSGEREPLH
Sequence of Protein-tyrosine kinase 2-beta (Homo sapiens) (Q14289 whole entry, looked up): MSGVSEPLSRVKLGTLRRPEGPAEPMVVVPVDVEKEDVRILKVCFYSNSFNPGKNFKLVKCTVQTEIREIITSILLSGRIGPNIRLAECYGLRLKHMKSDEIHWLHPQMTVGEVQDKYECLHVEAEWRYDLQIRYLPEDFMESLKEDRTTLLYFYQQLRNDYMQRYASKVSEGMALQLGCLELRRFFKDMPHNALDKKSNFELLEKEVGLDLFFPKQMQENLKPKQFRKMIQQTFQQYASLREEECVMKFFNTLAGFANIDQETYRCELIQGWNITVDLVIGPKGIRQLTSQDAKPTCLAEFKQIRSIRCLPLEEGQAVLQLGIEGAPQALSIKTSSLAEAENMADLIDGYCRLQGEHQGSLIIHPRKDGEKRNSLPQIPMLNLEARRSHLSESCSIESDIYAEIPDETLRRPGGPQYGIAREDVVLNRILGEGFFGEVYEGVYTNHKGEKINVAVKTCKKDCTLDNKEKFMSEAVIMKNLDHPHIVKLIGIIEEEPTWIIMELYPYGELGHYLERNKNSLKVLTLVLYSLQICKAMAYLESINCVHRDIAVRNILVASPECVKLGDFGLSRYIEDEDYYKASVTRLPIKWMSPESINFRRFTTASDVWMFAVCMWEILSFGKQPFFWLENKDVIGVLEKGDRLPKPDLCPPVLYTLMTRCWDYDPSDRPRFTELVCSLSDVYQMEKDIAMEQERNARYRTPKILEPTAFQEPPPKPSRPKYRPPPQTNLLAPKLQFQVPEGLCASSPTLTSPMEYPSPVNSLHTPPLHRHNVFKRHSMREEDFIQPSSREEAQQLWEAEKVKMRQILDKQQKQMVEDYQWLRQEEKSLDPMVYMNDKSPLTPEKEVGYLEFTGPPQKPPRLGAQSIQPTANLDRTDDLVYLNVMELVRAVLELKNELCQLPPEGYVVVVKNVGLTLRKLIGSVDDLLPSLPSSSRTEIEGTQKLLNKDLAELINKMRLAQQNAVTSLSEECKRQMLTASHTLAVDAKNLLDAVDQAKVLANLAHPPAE
Sequence of Casein kinase II subunit alpha (Homo sapiens) (P68400 whole entry, looked up): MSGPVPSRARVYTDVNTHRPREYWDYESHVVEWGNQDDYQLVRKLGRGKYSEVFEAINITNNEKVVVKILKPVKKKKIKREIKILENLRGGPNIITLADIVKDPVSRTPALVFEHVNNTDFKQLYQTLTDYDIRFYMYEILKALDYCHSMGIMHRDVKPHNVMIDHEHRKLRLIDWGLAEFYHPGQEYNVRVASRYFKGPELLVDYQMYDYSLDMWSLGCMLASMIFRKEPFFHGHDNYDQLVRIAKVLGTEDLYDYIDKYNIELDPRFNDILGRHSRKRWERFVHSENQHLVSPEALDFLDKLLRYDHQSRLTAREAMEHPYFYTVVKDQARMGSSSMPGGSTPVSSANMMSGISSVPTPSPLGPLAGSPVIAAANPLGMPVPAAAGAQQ

inhibition [1]: 0%
inhibition [2]: 19%
fold change (FC) [3]: 0
fold change (FC) [4]: 0
fold change (FC) [5]: 0.12
fold change (FC) [6]: 0.72
fold change (FC) [7]: 0.03
SMILES: CNC(=O)c1ccccc1Oc1nc(Nc2cc(OC)c(OC)c(OC)c2)ncc1Br

inhibition [8]: 13%
inhibition [9]: 5%
inhibition [10]: 4%
SMILES: CC(C)[C@H](NC(=O)c1cc(-c2cnn3cc(-c4ccc(OCCN5CCCCC5)cc4)cnc23)cs1)C(F)(F)F

inhibition [11]: 5%
inhibition [12]: 7%
inhibition [13]: 0%
fold change (FC) [14]: 0.26
SMILES: O=C(N[C@@H](C1CC1)C(F)(F)F)c1cc(-c2cnn3cc(-c4ccc(F)cc4)cnc23)cs1
